Experimental data collected from several papers.
Each line is one published result; the experiments were not run side by side.
Organism: Bacillus cereus

| SMILES | observed | method | strain | quantity | value |
| --- | --- | --- | --- | --- | --- |
| CN[C@H](CC(C)C)C(=O)N[C@H]1C(=O)N[C@@H](CC(N)=O)C(=O)N[C@H]2C(=O)N[C@H]3C(=O)N[C@H](C(=O)N[C@H](C(=O)O)c4cc(O)cc(O)c4-c4cc3ccc4O)[C@H](O)c3ccc(c(Cl)c3)Oc3cc2cc(c3O[C@@H]2O[C@H](CO)[C@@H](O)[C@H](O)[C@H]2O[C@H]2C[C@](C)(N)[C@H](O)[C@H](C)O2)Oc2ccc(cc2Cl)[C@H]1O | microbial growth | broth dilution | ATCC13061 | MIC | 1 µg/mL |
| O=C(Nc1ccc(S(=O)(=O)c2nccs2)cc1)c1cc(N=Nc2nccs2)ccc1O | microbial growth | broth dilution | – | MIC | 200 µg/mL |
| CO[C@H]1O[C@H](COC(c2ccccc2)(c2ccccc2)c2ccccc2)[C@@H](OC(=O)c2ccc(C(C)(C)C)cc2)[C@H](OC(=O)c2ccc(C(C)(C)C)cc2)[C@H]1OC(=O)c1ccc(C(C)(C)C)cc1 | microbial growth | broth dilution | – | MIC | 0.75 µg/mL |
| O=C1NC(=S)S/C1=C\c1ccc(-c2ccc(N(c3ccccc3)c3ccccc3)cc2)cc1 | microbial killing | broth dilution | ATCC10876 | MBC | > 1000 µg/mL |
| O=C(O)c1cn(C2CC2)c2cc(N3CCNCC3)c(F)cc2c1=O | microbial growth | – | – | MIC | 1.56 µM |
| CC(=O)NC[C@H]1CN(c2ccc(N3CCOCC3)c(F)c2)C(=O)O1 | microbial growth | broth dilution | ATCC13061 | MIC | 1 µg/mL |
| O=C(O)CN1C(=O)/C(=C/c2ccc(-c3ccc(N(c4ccccc4)c4ccccc4)cc3)c3ccccc23)NC1=S | microbial growth | broth dilution | ATCC10876 | MIC | > 1000 µg/mL |
| CNC(=O)[C@@H](C)[C@H]1C(=O)/C(=C(O)/C=C/C(C)=C/[C@@H](C)[C@H]2O[C@@]3(C)O[C@H](C=C[C@@]34CO4)[C@@H]2C)C(=O)N1[C@@H]1CC[C@H](O)[C@H](C)O1 | microbial growth | – | – | MIC | > 100 µM |
| Nc1ccc(-c2nc(-c3ccc(Oc4ccc(C(F)(F)F)cc4)cc3)no2)cc1 | microbial growth | broth dilution | ATCC13061 | MIC | 4 µg/mL |
| O=C(O)CN1C(=O)/C(=C/c2c3ccccc3c(-c3ccc(N(c4ccccc4)c4ccccc4)cc3)c3ccccc23)SC1=S | microbial killing | broth dilution | ATCC10876 | MBC | > 1000 µg/mL |
